One test relates to Pseudomonas aeruginosa. Description: Antibacterial activity against Pseudomonas aeruginosa ATCC 27853 after 24 hrs by broth dilution method. It is filed as functional. Conditions: ATCC 27853, 24 h. An outline of the steps: (§1)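 CLSI broth microdilution in Mueller-Hinton broth, with levofloxacin as positive control. Final inoculum was 1 × 10^5 cfu/mL. Compounds were tested at final concentrations from 128 to 0.125 μg/mL in 2-fold serial dilutions. Plates were incubated for 24 h at 37 °C. MIC was read as the lowest concentration giving no visible growth.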
On the technique in general: In broth dilution the organism is exposed to a series of concentrations in liquid medium.

In test [1] the test system is Mycolicibacterium smegmatis. Briefly: Antibacterial activity against Mycobacterium smegmatis MC2 155 after 24 hrs by broth dilution method. Conditions: str. MC2 155, 24 h. In kind it is functional. Put shortly: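 CLSI broth microdilution MIC. Medium: Middlebrook 7H9 broth. Serial 2-fold dilutions give final concentrations of 128 to 0.125 μg/mL. Final inoculum is 1 × 10^5 cfu/mL. Incubation is 24 h at 37 °C. MIC is the lowest concentration with no visible growth. Levofloxacin serves as positive control.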

Another test concerns Candida albicans. Briefly: Antifungal activity against Candida albicans ATCC 10231 after 24 hrs by broth dilution method. It is filed as functional. The following applies: ATCC 10231, 24 h. Put shortly:
as §1

Another test has as its system Morganella morganii. Description: Antibacterial activity against multidrug-resistant Morganella morganii 07-09 after 24 hrs by broth dilution method. It is filed as functional. Conditions: 07-09, 24 h. An outline of the steps: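 Mueller-Hinton broth microdilution following CLSI. Strains came from ATCC or clinical isolates. Final compound range 128 to 0.125 μg/mL by 2-fold dilution, inoculum 1 × 10^5 cfu/mL final. Incubated 24 h at 37 °C. MIC read as the lowest concentration showing no visible growth. Levofloxacin is the positive control.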

A further test relates to HeLa. Briefly: Cytotoxicity against human HeLa cells after 96 hrs by MTT assay. It is filed as functional, cell-based.
Test [2] deals with Mycobacterium tuberculosis. Briefly: Antibacterial activity against Mycobacterium tuberculosis H37Rv after 14 days by broth dilution method. In kind it is functional. Conditions: 336 h. An outline of the steps:
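Broth microdilution per CLSI in Middlebrook 7H9 broth. Compounds run at final 128 to 0.125 μg/mL (2-fold series) against an inoculum of 1 × 10^5 cfu/mL final. Plates incubated 14 days at 37 °C. Endpoint is the lowest concentration without visible growth. Levofloxacin is the positive control.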

The test system of another test is Escherichia coli. Description: Antibacterial activity against Escherichia coli ATCC 25922 after 24 hrs by broth dilution method. It is filed as functional. The following applies: ATCC 25922, 24 h. An outline of the steps:
as §1

The next test has as its system HepG2. Description: Cytotoxicity against human […] cells after 96 hrs by MTT assay. It is filed as functional, cell-based. Conditions: HepG2, 96 h. For orientation: Tetrazolium dyes change colour on reduction, which living cells bring about.
In the next test the test system is Bacillus subtilis. Description: Antibacterial activity against Bacillus subtilis ATCC 6633 after 24 hrs by broth dilution method. The following applies: ATCC 6633, 24 h. In kind it is functional. Put shortly: as §1
A further test relates to Staphylococcus aureus. Briefly: Antibacterial activity against Staphylococcus aureus ATCC 25923 after 24 hrs by broth dilution method. In kind it is functional. The following applies: ATCC 25923, 24 h. Put shortly: as §1
The subject of the next test is Enterococcus faecalis. Description: Antibacterial activity against Enterococcus faecalis ATCC 29212 after 24 hrs by broth dilution method. It is filed as functional. Conditions: ATCC 29212, 24 h. Put shortly: as §1
The next test concerns A549. Briefly: Cytotoxicity against human A549 cells after 96 hrs by MTT assay. In kind it is functional, cell-based. The following applies: A549, 96 h.

Values after ≈ are worked out from the molar mass of the structure shown.

The results in this text go back to ChEMBL document CHEMBL1799937, “Streptothricin derivatives from Streptomyces sp. I08A 1776” (J Nat Prod, 2011).

As usually defined, the MIC is the least concentration at which growth counts as inhibited. Lower therefore signals a more susceptible organism. As a reminder, the IC50 is the concentration at which inhibition is half-maximal. Higher therefore signals lower potency. Turning to `CC(=O)N[C@@H](CCCN)CC(=O)N[C@@H]1[C@H](O)[C@@H](O)[C@@H](COC(N)=O)O[C@H]1/N=C1\N[C@@H]2[C@H](O)CNC(=O)[C@H]2N1`, the MIC (in the test with Pseudomonas aeruginosa; in test [1]; with Candida albicans; against Morganella morganii; in [2]; with Escherichia coli) was more than 128 µg/mL throughout. Besides, the MIC in the test with Bacillus subtilis, in the test on Staphylococcus aureus and against Enterococcus faecalis was more than 128 µg/mL throughout. Also, the IC50 in the test with HeLa, with HepG2 and in the test on A549 was more than 10 µM throughout.

Take `CC(=O)N[C@@H](CCCN)CC(=O)N[C@@H]1[C@H](O)[C@@H](O)[C@@H](COC(N)=O)O[C@H]1/N=C1\N[C@H]([C@H](O)CN)[C@@H](C(=O)O)N1`: the minimum inhibitory concentration (MIC) (in the test on Pseudomonas aeruginosa; in test [1]; in the test on Candida albicans; in the test on Morganella morganii; in test [2]; in the test on Escherichia coli) was more than 128 µg/mL in each case. Further, the MIC against Bacillus subtilis, against Staphylococcus aureus and in the test on Enterococcus faecalis was more than 128 µg/mL each time. The IC50 in the test on HeLa, with HepG2 and in the test with A549 was more than 10 µM throughout.

As for `CC(=O)N[C@@H](CCCN)CC(=O)N[C@@H]1[C@H](O)[C@@H](O)[C@@H](COC(N)=O)O[C@H]1/N=C1\N[C@@H]2[C@H](O)CNC(=O)[C@@H]2N1`, the MIC (in the test on Pseudomonas aeruginosa; in test [1]; against Candida albicans; with Morganella morganii; in test [2]; against Escherichia coli) was more than 128 µg/mL in each case. The MIC in the test with Bacillus subtilis, with Staphylococcus aureus and in the test with Enterococcus faecalis was more than 128 µg/mL each time. Besides, the 50% inhibitory concentration (IC50) in the test with HeLa, in the test with HepG2 and with A549 was more than 10 µM each time.

Consider `CC(=O)N[C@@H](CCCN)CC(=O)N[C@@H]1[C@H](O)[C@@H](O)[C@@H](COC(N)=O)O[C@@H]1/N=C1\N[C@@H]2[C@H](O)CNC(=O)[C@H]2N1`, for which the MIC (against Pseudomonas aeruginosa; in test [1]; against Candida albicans; against Morganella morganii; in [2]; against Escherichia coli) was more than 128 µg/mL throughout. The minimum inhibitory concentration (MIC) against Bacillus subtilis, against Staphylococcus aureus and with Enterococcus faecalis was more than 128 µg/mL each time. Besides, the IC50 in the test on HeLa, with HepG2 and with A549 was more than 10 µM throughout.

In the case of `NCCC[C@H](N)CC(=O)NCCC[C@H](N)CC(=O)N[C@@H]1[C@H](O)[C@@H](O)[C@@H](COC(N)=O)O[C@H]1/N=C1\N[C@@H]2[C@H](O)CNC(=O)[C@H]2N1`, the MIC against Pseudomonas aeruginosa is more than 128 µg/mL; in [1], 64 µg/mL (≈ 101 µM); with Candida albicans, 32 µg/mL (≈ 50.7 µM); against Morganella morganii it was more than 128 µg/mL; in test [2], more than 128 µg/mL; in the test on Escherichia coli, more than 128 µg/mL. The values for the MIC against Bacillus subtilis, with Staphylococcus aureus and against Enterococcus faecalis were 16 µg/mL (≈ 25.4 µM), more than 128 µg/mL and more than 128 µg/mL, respectively. Further, the IC50 in the test on HeLa, with HepG2 and in the test on A549 was more than 10 µM throughout.

Take `CC(=O)N[C@@H](CCCNC(=O)C[C@@H](N)CCCNC(=O)C[C@@H](N)CCCN)CC(=O)N[C@@H]1[C@H](O)[C@@H](OC(N)=O)[C@@H](CO)O[C@H]1NC1=N[C@@H]2C(=O)NC[C@@H](O)[C@H]2N1`: the MIC (against Pseudomonas aeruginosa; in test [1]; against Candida albicans; in the test with Morganella morganii; in test [2]; against Escherichia coli) was more than 128 µg/mL in each case. In addition, the MIC against Bacillus subtilis, with Staphylococcus aureus and in the test with Enterococcus faecalis was more than 128 µg/mL each time. Moreover, the IC50 in the test on HeLa, in the test on HepG2 and with A549 was more than 10 µM each time.

Turning to `CC(=O)N[C@@H](CCCNC(=O)C[C@@H](N)CCCN)CC(=O)N[C@@H]1[C@H](O)[C@@H](OC(N)=O)[C@@H](CO)O[C@H]1/N=C1\N[C@@H]2[C@H](O)CNC(=O)[C@H]2N1`, the MIC (in the test with Pseudomonas aeruginosa; in test [1]; against Candida albicans; with Morganella morganii; in [2]; with Escherichia coli) was more than 128 µg/mL in each case. Further, the MIC with Bacillus subtilis, with Staphylococcus aureus and with Enterococcus faecalis was more than 128 µg/mL in each case. The IC50 in the test with HeLa, in the test on HepG2 and with A549 was more than 10 µM in each case.

Take `C[C@H]1COc2c(N3CCN(C)CC3)c(F)cc3c(=O)c(C(=O)O)cn1c23.C[C@H]1COc2c(N3CCN(C)CC3)c(F)cc3c(=O)c(C(=O)O)cn1c23.O` [LEVOFLOXACIN]: the MIC with Pseudomonas aeruginosa was 0.25 µg/mL; in test [1], 1 µg/mL; with Candida albicans, more than 128 µg/mL; in the test with Morganella morganii it was 16 µg/mL; in [2], 0.5 µg/mL; against Bacillus subtilis it was 0.12 µg/mL. In addition, the MIC against Staphylococcus aureus was 0.12 µg/mL; against Enterococcus faecalis, 0.5 µg/mL.

Take `NCCC[C@H](N)CC(=O)NCCC[C@H](N)CC(=O)N[C@@H]1[C@H](O)[C@@H](OC(N)=O)[C@@H](CO)O[C@H]1NC1=N[C@@H]2C(=O)NC[C@@H](O)[C@H]2N1` [STREPTOTHRICIN E]: the MIC in the test on Pseudomonas aeruginosa came to 64 µg/mL (≈ 101 µM); in [1], 4 µg/mL (≈ 6.34 µM); against Candida albicans, 1 µg/mL (≈ 1.59 µM); in the test on Morganella morganii, 4 µg/mL (≈ 6.34 µM); in test [2] it was 16 µg/mL (≈ 25.4 µM); in the test with Escherichia coli, 16 µg/mL (≈ 25.4 µM). The MIC came to 1 µg/mL (≈ 1.59 µM) in the test with Bacillus subtilis, 4 µg/mL (≈ 6.34 µM) against Staphylococcus aureus and 64 µg/mL (≈ 101 µM) against Enterococcus faecalis. Also, the IC50 with HeLa, with HepG2 and with A549 was more than 10 µM each time.
